Screening data (PubChem BioAssay)
This is a sample that favours compounds with a hit; in the whole collection about 3.1% have one here.
hERG rescue: shields human hERG channel from block by proarrhythmic agents | CHO-hERG, FluxOR thallium flux, dofetilide IC70 present | activation (rescue from dofetilide block), less the hit threshold, % at 10 µM | 0.51% of 310,000 active | AID 1511;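 active = activation above the mean of controls blocked by dofetilide plus 5 SD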;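 note: thallium influx through hERG after potassium depolarization seen as dye fluorescence rise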
KCNQ1 pot: potentiates or activates the human KCNQ1 potassium channel. P51787. CHO-K1 KCNQ1, thallium flux FluxOR fluorescence; active compounds read high. B-score at 10 µM. 0.35% of 310,000 active. AID 2648;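 active = fluorescence ratio B-score, a plate-corrected score, at least three library SD, with initial intensity B-score within 5 SD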
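assay system = CHO-K1 cells stably expressing KCNQ1 | medium = assay buffer, equal DMSO in all wells | timing = 37 °C overnight plating, 90-min dark dye load, 20-min compound pretreatment | measured by = kinetic FluxOR thallium fluorescence, 10-s 1-Hz baseline, 110-s post-stimulus read | measure = fluorescence change relative to baseline, converted to B score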
KCNK3 inh: human KCNK3 channel inhibition, primary screen; CHO-KCNK3 thallium flux, FluxOR fluorescence; active compounds read low; B-score at 10 µM; 0.84% of 340,000 active;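 active = B-score under library mean minus 4 SD, starting fluorescence ratio at most library mean plus 5 SD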;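 note: more negative B-score means stronger inhibition of thallium flux through KCNK3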
KCNQ1 inh: human KCNQ1 channel inhibition; P51787; CHO-K1 KCNQ1, FluxOR thallium flux fluorescence; active compounds read high; B-score at 10 µM; 1.3% of 310,000 active;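 active = compounds whose thallium flux B-score, printed positive for inhibition, exceeds three library SD while starting fluorescence stays within three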;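 note: channel opened by potassium depolarization with thallium stimulus after 20 min compound exposure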
KCNK9 block: inhibitors of human KCNK9 two-pore domain potassium channel; AID 488922; 1.2% of 310,000 active; B-score at 10 µM; HEK293 KCNK9, FluxOR thallium flux fluorescence; active compounds read low; Q9NPC2;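 active = ratio B-score over 3 SD below the library mean, with starting fluorescence within 5 SD of its mean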;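 note: negative B-score means less thallium flux so channel inhibition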
Target sequence (Q9NPC2 whole entry, looked up, the tested form may be a part): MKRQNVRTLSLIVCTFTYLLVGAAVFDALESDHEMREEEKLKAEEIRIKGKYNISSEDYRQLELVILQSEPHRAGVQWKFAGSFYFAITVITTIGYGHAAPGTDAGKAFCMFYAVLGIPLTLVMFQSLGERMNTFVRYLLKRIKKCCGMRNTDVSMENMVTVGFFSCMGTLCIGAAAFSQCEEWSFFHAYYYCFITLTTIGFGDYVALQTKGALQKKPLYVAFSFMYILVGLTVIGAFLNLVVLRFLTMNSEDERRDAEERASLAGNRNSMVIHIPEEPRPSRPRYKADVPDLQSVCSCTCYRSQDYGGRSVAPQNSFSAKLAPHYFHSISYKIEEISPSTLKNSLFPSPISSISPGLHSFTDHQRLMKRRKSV
KCNK3 confirm: human KCNK3 channel inhibition, confirmation assay | shares compounds with KCNK3 inh | CHO-KCNK3 thallium flux, FluxOR fluorescence; 0% buffer, 100% carvedilol maximal block | ratio percent of control, % at 10 µM | 99% of 2,400 active;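 active = ratio percent of control, averaged over triplicates, above buffer control mean plus 5 SD, cut at about 64% in these data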;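 note: ratio is the fluorescence rise from min to max over baseline after thallium stimulus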
KCNK3 uninduced: counter-screen for KCNK3 inhibitors: effect in non-induced cells; thallium flux ratio (lower = more inhibition) at 10 µM; 40% of 2,400 active; shares compounds with KCNK3 inh; non-induced KCNK3 parental cells, FluxOR thallium flux; active compounds read low;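 active = thallium flux ratio, averaged over three wells, more than 5 SD below the buffer control mean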;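 note: host cells are CHO cells without KCNK3 induction; ratio is peak minus trough fluorescence over baseline then normalized to buffer controls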
* hit, by the source's call; i = inactive; · = no result given.

SMILES | hERG rescue | KCNQ1 pot | KCNK3 inh | KCNQ1 inh | KCNK9 block | KCNK3 confirm | KCNK3 uninduced
CCCC(CCC)C(=O)Nc1cccc(-c2cn3c(n2)SCC3)c1 | -6 | i | -8.7* | i | i | 99* | i
CCCCCCCOC(=O)c1ccc(OC(=O)c2cccnc2)cc1 | -8 | i | -9.4* | i | i | 136* | 0.14*
CCCCC(=O)Oc1c(S(=O)(=O)c2ccc(C)cc2)c(C)nn1C(C)(C)C | -1 | i | -9.9* | i | i | 95* | i
CC(OC(=O)c1ccccc1)C(=O)NCc1ccco1 (stereo not given) | · | · | i | · | · | · | ·
COc1ccc(N2C(=O)C3CCCN3C2=S)cc1 (stereo not given) | -8 | i | i | i | i | · | ·
CCOC(=O)CC[C@H](NC(=O)Cn1cnc2c(OCc3ccccc3)ncnc21)C(=O)OCC | · | · | i | · | · | · | ·
Cc1cccc(NC(=O)c2ccc(N(C)C3CCCCC3)c([N+](=O)[O-])c2)n1 | -12 | i | -11* | i | i | 128* | 0.12*
N#Cc1ccccc1NCC(=O)N1CCN(S(=O)(=O)c2ccccc2)CC1 | · | · | i | · | · | · | ·
CC(C)n1c(SCC(=O)N2c3ccccc3Sc3ccccc32)nc2c1c(=O)n(C)c(=O)n2C | -8 | i | -11* | i | i | 98* | i
CCOC(=O)[C@@H]1[C@H]2COc3ccc(Br)cc3[C@@H]2N2C(=O)N(c3ccc(Br)cc3)C(=O)[C@]12C | -6 | i | i | i | i | · | ·
CC(C)(C)c1ccc(C(=O)/C(C#N)=C/c2cccs2)cc1 | -5 | i | -12* | 6* | i | 111* | i
CCc1cc(CN2CCOCC2)c(NC(=O)c2ccccc2)s1 | -13 | i | -9.3* | i | i | 102* | i
CCN(CC)S(=O)(=O)c1ccc(N2CC(C(=O)NCCC3=CCCCC3)CC2=O)cc1 (stereo not given) | · | · | i | · | · | · | ·
Cc1cc2c(Nc3ccc(C(=O)O)cc3)ncnc2s1 | -4 | i | -10* | i | i | 62* | i
Nc1c(C(=O)Nc2nccs2)sc2nc(-c3cccs3)cc(C(F)(F)F)c12 | 1 | i | i | i | i | · | ·
CCOC(=O)c1ccc(NC(=O)CSc2nnc(CCc3ccc(C)o3)n2-c2ccccc2)cc1 | -10 | i | -17* | i | i | 90* | i
Cc1cccc(C(=O)Nc2cc(NC(=O)c3cccs3)ccc2C)c1 | -4 | i | -9.7* | i | i | 112* | i
CCCCC1=CC2=C(c3ccco3)C(=O)C(C)(OC(=O)c3ccc(OC)cc3)C(=O)C2=CN1C1CCCCC1 (stereo not given) | -6 | i | i | i | i | · | ·
CC(Oc1cccc(Cl)c1)C(=O)Nc1ccccc1N1CCCC1 (stereo not given) | -18 | i | -8.8* | i | i | 124* | i
CC(=O)N(C)N1c2ccccc2CCc2ccccc21 | -12 | i | -8.8* | i | i | 109* | i
Cc1sc2nc(SCc3nnc(-c4cccs4)o3)n(C3CCCC3)c(=O)c2c1C | -9 | i | -12* | 8* | i | 79* | i
COc1ccc(C(=O)C2CCCN(Cc3cc(C)c(O)c(C)c3)C2)c(OC)c1 (stereo not given) | -6 | i | i | i | i | · | ·
CCN(CC(=O)Nc1cccc(C#N)c1)CC(=O)Nc1cccc(OC)c1 | -17 | i | -9.7* | i | i | 90* | i
Cc1ccc(C2=NS(=O)(=O)N(C)C(C(=O)Nc3ccc4c(c3)OCO4)=C2)cc1 | -10 | i | -10* | i | -6.7* | 122* | 0.14*
CC1(C)CC(=O)/C(=N/Nc2ccc(Cl)cc2)CO1 | -14 | i | i | i | i | · | ·
CSc1ncc(C(=O)Nc2ccccc2C)c(C)n1 | -4 | i | i | i | i | · | ·
COc1ccc2c(c1)C(c1cccs1)=NNC(c1ccncc1)=N2 | -9 | i | -8.8* | i | i | 66* | i
Cc1ccc(S(=O)(=O)Nc2ccccc2N=Cc2c(F)c(F)c(F)c(F)c2F)cc1 | · | · | -12* | · | · | 114* | 0.15*
